Source: ChEMBL document CHEMBL2046381, “Defining the mechanism of action and enzymatic selectivity of psammaplin A against its epigenetic targets” (J Med Chem, 2012)

What was measured:
[1] = biological target: T1, Histone deacetylase-like amidohydrolase (Alcaligenes sp. (strain DSM 11172) (Bordetella sp. (strain FB188)), UniProt Q70I53); assay: Inhibition of Bordetella sp. (strain FB188) N-terminus His-tagged HDAH expressed in Escherichia coli BL21 (DE3); parameters: species or system Alcaligenaceae bacterium FB188
T1 sequence (Q70I53 whole entry): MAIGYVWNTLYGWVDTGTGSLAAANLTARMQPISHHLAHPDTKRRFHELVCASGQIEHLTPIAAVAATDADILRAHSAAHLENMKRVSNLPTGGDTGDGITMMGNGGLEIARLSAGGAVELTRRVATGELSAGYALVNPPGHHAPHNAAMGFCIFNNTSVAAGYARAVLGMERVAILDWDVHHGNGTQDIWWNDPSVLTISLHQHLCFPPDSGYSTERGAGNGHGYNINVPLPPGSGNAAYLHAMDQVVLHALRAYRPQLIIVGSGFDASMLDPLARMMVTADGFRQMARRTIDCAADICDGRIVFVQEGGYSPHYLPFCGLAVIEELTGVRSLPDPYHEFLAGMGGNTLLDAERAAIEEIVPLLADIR
Method in brief: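 Recombinant N-terminal His6-tagged HDAH from Bordetella strain FB188, expressed in E. coli BL21, purified on zinc-loaded His-Trap column, eluted with 500 mM imidazole, dialyzed into assay buffer (>98% pure by SDS-PAGE). Tested directly against compounds; thiols generated in situ from disulfides with TCEP.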

[2] = biological target: T2, Histone deacetylase 7 (Homo sapiens, UniProt Q8WUI4); assay: Inhibition of human recombinant HDAC7 using Boc-lys(Ac)-AMC as substrate preincubated for 20 mins with substrate measured after 60 mins by fluorescence analysis
T2 sequence (Q8WUI4 whole entry): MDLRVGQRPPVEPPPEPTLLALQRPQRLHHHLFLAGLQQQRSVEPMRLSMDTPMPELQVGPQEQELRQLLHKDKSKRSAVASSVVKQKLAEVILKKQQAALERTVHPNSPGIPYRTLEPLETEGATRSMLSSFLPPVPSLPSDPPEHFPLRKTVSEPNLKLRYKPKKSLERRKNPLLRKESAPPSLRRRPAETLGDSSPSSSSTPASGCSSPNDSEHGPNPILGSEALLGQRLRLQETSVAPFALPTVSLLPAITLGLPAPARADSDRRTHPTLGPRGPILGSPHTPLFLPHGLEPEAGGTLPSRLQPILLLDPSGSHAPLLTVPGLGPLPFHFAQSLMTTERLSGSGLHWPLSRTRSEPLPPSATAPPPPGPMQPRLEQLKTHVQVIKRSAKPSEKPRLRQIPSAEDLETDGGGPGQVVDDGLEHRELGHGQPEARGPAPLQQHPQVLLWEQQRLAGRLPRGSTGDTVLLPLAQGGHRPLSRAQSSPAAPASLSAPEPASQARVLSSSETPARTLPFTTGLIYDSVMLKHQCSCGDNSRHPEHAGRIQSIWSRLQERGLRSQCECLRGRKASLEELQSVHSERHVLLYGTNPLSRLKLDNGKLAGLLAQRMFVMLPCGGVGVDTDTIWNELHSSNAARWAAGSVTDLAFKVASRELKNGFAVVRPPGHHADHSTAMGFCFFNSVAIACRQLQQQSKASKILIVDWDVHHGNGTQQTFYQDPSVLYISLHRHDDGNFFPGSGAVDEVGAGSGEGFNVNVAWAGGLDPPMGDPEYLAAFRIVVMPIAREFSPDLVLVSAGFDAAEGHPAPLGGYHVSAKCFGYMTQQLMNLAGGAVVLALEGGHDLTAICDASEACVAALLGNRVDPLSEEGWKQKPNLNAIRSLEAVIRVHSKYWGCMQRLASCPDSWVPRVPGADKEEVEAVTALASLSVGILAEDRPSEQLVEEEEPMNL

[3] = test system: MCF7; assay: Growth inhibition of human MCF7 cells after 96 hrs by sulphorhodamine B assay; assay type: functional; settings: MCF7, 96 h
Method in brief: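 SRB growth assay; MCF7 and WI38 seeded 4000 cells/well, A549 2000 cells/well, attached overnight, then exposed to freshly made drug solutions (0.1 to 50 μM) for 96 h. Fixed with cold 10% TCA, stained with 0.4% SRB; absorbance at 540 nm as percent of untreated control, IC50 from mean absorbance.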

[4] = test system: MCF7; assay: Selectivity index, ratio of GI50 for human A549 cells to GI50 for human MCF7 cells; assay type: functional

N/N=C(\Cc1ccc(O)c(Br)c1)C(=O)NCCS
IC50 [1]: 32 µM | IC50 [2]: 45 µM | GI50 [3]: 3.42 µM | RatioGI50 [4]: 10
